Source: ChEMBL document CHEMBL4184322, “Coupling of an Acyl Migration Prodrug Strategy with Bio-activation To Improve Oral Delivery of the HIV-1 Protease Inhibitor Atazanavir” (J Med Chem, 2018)
≈ marks a conversion by molar mass, not a printed value.

Legend:
[1] = Half life of the compound in 0.1 N aqueous HCl at pH 1 at 37 degC after 24 hrs by UPLC method; format: physicochemical
[2] = Half life of the compound in acetate buffer at pH 4 at 37 degC after 24 hrs by UPLC method; format: physicochemical
[3] = Half life of the compound in phosphate buffer at pH 6.5 at 37 degC after 24 hrs by UPLC method; format: physicochemical
[4] = Solubility of the compound in 0.1 N aqueous HCl at pH 1 at 25 degC by UPLC method; format: physicochemical
[5] = Solubility of the compound in acetate buffer at pH 4 at 25 degC by UPLC method; format: physicochemical
[6] = Solubility of the compound in phosphate buffer at pH 6.5 at 25 degC by UPLC method; format: physicochemical
[7] = tested on: Rattus norvegicus; test: Cmax in Sprague-Dawley rat assessed as atazanavir at 3 mg/kg, po equiv of atazanavir after 0.25 to 24 hrs by UPLC/MS/MS method; format: ADME, organism-based; design: dose 3 mg/kg, route oral; conditions: in vivo
[8] = tested on: Rattus norvegicus; test: Tmax in Sprague-Dawley rat assessed as atazanavir at 3 mg/kg, po equiv of atazanavir after 0.25 to 24 hrs by UPLC/MS/MS method; format: ADME, organism-based; conditions: in vivo
[9] = tested on: Rattus norvegicus; test: AUClast in Sprague-Dawley rat assessed as atazanavir at 3 mg/kg, po equiv of atazanavir after 0.25 to 24 hrs by UPLC/MS/MS method; format: ADME, organism-based; design: time upper 24 hr, dose 3 mg/kg, time lower 0.25 hr, route oral; conditions: in vivo
[10] = tested on: Rattus norvegicus; test: Oral bioavailability in Sprague-Dawley rat assessed as atazanavir at 3 mg/kg equiv of atazanavir after 0.25 to 24 hrs by UPLC/MS/MS method relative to atazanavir; format: ADME, organism-based; conditions: in vivo
[11] = tested on: Rattus norvegicus; test: Trough concentration in Sprague-Dawley rat assessed as atazanavir at 3 mg/kg, po equiv of atazanavir at 24 hrs by UPLC/MS/MS method; format: ADME, organism-based; conditions: in vivo; for concentration: read-out: Cmin; for Cmin: BLD = below limit of detection
[12] = tested on: Rattus norvegicus; test: Ratio of AUClast in Sprague-Dawley rat at 3 mg/kg, po equiv of atazanavir to AUC in Sprague-Dawley rat assessed as atazanavir at 3 mg/kg, po equiv of atazanavir; format: ADME, organism-based; conditions: in vivo
[13] = Half life in rat hepatocytes at 1 uM after 5 to 120 mins by UPLC-MS/MS method; format: ADME, cell-based, Hepatocyte
[14] = Half life in rat whole blood at 1 uM after 5 to 90 mins by UPLC-MS/MS method; format: ADME, tissue-based
[15] = Apparent permeability across apical to basolateral side in human Caco2 cells; format: ADME, cell-based; conditions: Caco-2
[16] = Apparent permeability across basolateral to apical side in human Caco2 cells; format: ADME, cell-based; conditions: Caco-2
[17] = Efflux ratio of apparent permeability across basolateral to apical over apical to basolateral side in human Caco2 cells; format: ADME, cell-based; conditions: Caco-2
[18] = Half life of the compound in phosphate buffer at pH 7.4 at 37 degC after 24 hrs by UPLC method; format: physicochemical
[19] = tested on: Rattus norvegicus; test: Oral bioavailability in Sprague-Dawley rat assessed as atazanavir at 3 mg/kg equiv of atazanavir after 0.25 to 24 hrs by UPLC/MS/MS method; format: ADME, organism-based; conditions: in vivo
[20] = tested on: Rattus norvegicus; test: (§1) Cmax in Sprague-Dawley rat assessed as (2S,3S)-3-Amino-1-(2-((S)-2-((methoxycarbonyl)amino)-3,3-dimethylbutanoyl)-1-(4-(pyridin-2-yl)benzyl)hydrazinyl)4-phenylbutan-2-yl (S)-2-((Methoxycarbonyl)amino)-3,3-dimethylbutanoate Dihydrochloride at 3 mg/kg, po equiv of atazanavir after 0.25 to 24 hrs by UPLC/MS/MS method; format: ADME, organism-based; design: dose 3 mg/kg, route oral; conditions: in vivo
[21] = tested on: Rattus norvegicus; test: as §1, with “Tmax” for “Cmax”; format: ADME, organism-based; conditions: in vivo
[22] = tested on: Rattus norvegicus; test: as §1, with “AUClast” for “Cmax”; format: ADME, organism-based; design: time lower 0.25 hr, dose 3 mg/kg, time upper 24 hr, route oral; conditions: in vivo
[23] = tested on: Rattus norvegicus; test: Trough concentration in Sprague-Dawley rat assessed as (2S,3S)-3-Amino-1-(2-((S)-2-((methoxycarbonyl)amino)-3,3-dimethylbutanoyl)-1-(4-(pyridin-2-yl)benzyl)hydrazinyl)4-phenylbutan-2-yl (S)-2-((Methoxycarbonyl)amino)-3,3-dimethylbutanoate Dihydrochloride at 3 mg/kg, po equiv of atazanavir at 24 hrs by UPLC/MS/MS method; format: ADME, organism-based; conditions: in vivo, read-out: Cmin
[24] = tested on: Rattus norvegicus; test: AUC (0 to 24 hrs) in famotidine treated Sprague-Dawley rat assessed as atazanavir at 10 mg/kg, po equiv of atazanavir by UPLC/MS/MS method; format: ADME, organism-based; design: time < 24 hr, dose 10 mg/kg, route oral; conditions: in vivo
Procedure, shortened: (§2)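 Rat gastric pH model. Gastric pH was modulated by pretreatment with either pentagastrin or famotidine. Dosing was oral as a suspension in 0.5% methyl cellulose / 99.5% water, with parent AUC0–24 h determined in each arm.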

[25] = tested on: Rattus norvegicus; test: AUC (0 to 24 hrs) in pentagastrin treated Sprague-Dawley rat assessed as atazanavir at 10 mg/kg, po equiv of atazanavir by UPLC/MS/MS method; format: ADME, organism-based; design: dose 10 mg/kg, time < 24 hr, route oral; conditions: in vivo; procedure, shortened: as §2
[26] = tested on: Rattus norvegicus; test: AUC (0 to 24 hrs) in Sprague-Dawley rat assessed as atazanavir at 10 mg/kg, po equiv of atazanavir by UPLC/MS/MS method; format: ADME, organism-based; design: time < 24 hr, dose 10 mg/kg, route oral; conditions: in vivo
[27] = Trough concentration in Sprague-Dawley rat at 3 mg/kg, po at 24 hrs by UPLC/MS/MS method; format: ADME, organism-based; conditions: in vivo, read-out: Cmin
[28] = tested on: Rattus norvegicus; test: Cmax in Sprague-Dawley rat at 3 mg/kg, po after 0.25 to 24 hrs by UPLC/MS/MS method; format: ADME, organism-based; design: dose 3 mg/kg, route oral; conditions: in vivo
[29] = Oral bioavailability in Sprague-Dawley rat at 3 mg/kg after 0.25 to 24 hrs by UPLC/MS/MS method; format: ADME, organism-based; conditions: in vivo
[30] = Tmax in Sprague-Dawley rat at 3 mg/kg, po after 0.25 to 24 hrs by UPLC/MS/MS method; format: ADME, organism-based; conditions: in vivo
[31] = tested on: Rattus norvegicus; test: AUClast in Sprague-Dawley rat at 3 mg/kg, po after 0.25 to 24 hrs by UPLC/MS/MS method; format: ADME, organism-based; design: time 0.25-24 hr, dose 3 mg/kg, route oral; conditions: in vivo
[32] = AUC (0 to 24 hrs) in famotidine treated Sprague-Dawley rat at 10 mg/kg, po by UPLC/MS/MS method; format: ADME, organism-based; design: dose 10 mg/kg, time < 24 hr, route oral; conditions: in vivo
Procedure, shortened: (§3)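 Rat gastric-pH model: gastric pH raised with famotidine or lowered with pentagastrin before oral dosing […] as a suspension in 0.5% methyl cellulose / 99.5% water; plasma atazanavir (parent) AUC0–24 h determined.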

[33] = AUC (0 to 24 hrs) in pentagastrin treated Sprague-Dawley rat at 10 mg/kg, po by UPLC/MS/MS method; format: ADME, organism-based; design: dose 10 mg/kg, time < 24 hr, route oral; conditions: in vivo; procedure, shortened: as §3
[34] = AUC (0 to 24 hrs) in Sprague-Dawley rat at 10 mg/kg, po by UPLC/MS/MS method; format: ADME, organism-based; design: dose 10 mg/kg, time < 24 hr, route oral; conditions: in vivo
[35] = tested on: Rattus norvegicus; test: Ratio of AUC in pentagastrin treated Sprague-Dawley rat at 10 mg/kg, po to AUC in famotidine treated Sprague-Dawley rat at 10 mg/kg, po; format: ADME, organism-based; conditions: in vivo
Procedure, shortened: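 Oral suspension in 0.5% methyl cellulose / 99.5% water, given to rats whose gastric pH was modulated by pretreatment with pentagastrin or famotidine.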

Row | Structure (SMILES) | half-life [1] [h] | half-life [2] [h] | half-life [3] [h] | solubility [4] [µg/mL] | solubility [5] [µg/mL] | solubility [6] [µg/mL] | Cmax [7] [nM] | Tmax [8] [h] | AUClast [9] [µM·h] | F [10] [%] | concentration [11] [nM] | Ratio AUC [12] | half-life at 1 µM [13] [h] | half-life at 1 µM [14] [h] | Cmin [11] | Papp A→B [15] [×10⁻⁶ cm/s] | Papp B→A [16] [×10⁻⁶ cm/s] | efflux ratio [17] | other results
1 | COC(=O)N[C@H](C(=O)NN(Cc1ccc(-c2ccccn2)cc1)C[C@H](OC(=O)[C@@H](NC(=O)OC)C(C)(C)C)[C@H](Cc1ccccc1)NC(=O)OCc1oc(=O)oc1C)C(C)(C)C | > 500 | > 500 | 120 | > 1800 | < 1 | < 1 | 180 | 1.3 | 0.194 | 10.1 | 0.3 | 0.1 | < 0.0833 | < 0.0833 | – | – | – | – | –
2 | COC(=O)N[C@H](C(=O)NN(Cc1ccc(-c2ccccn2)cc1)C[C@H](OC(=O)[C@@H](NC(=O)OC)C(C)(C)C)[C@@H](N)Cc1ccccc1)C(C)(C)C.Cl.Cl | 376 | 334 | 6.6 | > 900 | > 400 | – | 8 | 0.4 | 0.016 | 0.83 | – | 4.9 | 1.32 | > 2 | Bld | 2.3 | 34.8 | 15 | –
3 | COC(=O)N[C@H](C(=O)NN(Cc1ccc(-c2ccccn2)cc1)C[C@H](OC(=O)[C@@H](NC(=O)OC)C(C)(C)C)[C@H](Cc1ccccc1)NC(=O)OC(OC(=O)[C@H](N)C(C)C)C(C)C)C(C)(C)C.Cl.Cl (stereo partly specified) | > 500 | > 500 | 215 | > 500 | > 1430 | 27 | 37 | 2.3 | 0.167 | 8.7 | 0.3 | 50.5 | 0.883 | > 2 | – | < 1.5 | 7.3 | > 5 | –
4 | COC(=O)N[C@H](C(=O)N[C@@H](Cc1ccccc1)[C@@H](O)CN(Cc1ccc(-c2ccccn2)cc1)NC(=O)[C@@H](NC(=O)OC)C(C)(C)C)C(C)(C)C [ATAZANAVIR] | > 500 | > 500 | > 500 | 1690 (≈ 2400 µM) | < 1 | < 1 | – | – | – | – | – | – | 0.467 | > 2 | – | – | 47 | > 31 | concentration at 24 h [27]: 0.25 nM; Cmax [28]: 266 nM; bioavailability [29]: 20%; Tmax [30]: 0.5 h; AUClast [31]: 0.384 µM·h; AUC(0-t) at 24 h [32]: 0.005 µM·h; AUC(0-t) at 24 h [33]: 2.46 µM·h; AUC(0-t) at 24 h [34]: 0.24 µM·h; Ratio AUC [35]: 492

Continued, in another order:

Row | half-life [1] [h] | half-life [2] [h] | half-life [3] [h] | solubility [4] [µg/mL] | solubility [5] [µg/mL] | solubility [6] [µg/mL] | Cmax [7] [nM] | Tmax [8] [h] | AUClast [9] [µM·h] | F [10] [%] | concentration [11] [nM] | Ratio AUC [12] | half-life at 1 µM [13] [h] | half-life at 1 µM [14] [h] | Cmin [11] | Papp A→B [15] [×10⁻⁶ cm/s] | Papp B→A [16] [×10⁻⁶ cm/s] | efflux ratio [17] | Structure (SMILES) | other results
5 | > 500 | 334 | 6.6 | > 1800 | > 1500 | – | 56 | 0.4 | 0.083 | 4.3 | – | – | < 0.0833 | 0.333 | Bld | – | – | – | COC(=O)N[C@H](C(=O)NN(Cc1ccc(-c2ccccn2)cc1)C[C@H](OC(=O)[C@@H](NC(=O)OC)C(C)(C)C)[C@H](Cc1ccccc1)NC(=O)OCOC(=O)[C@@H](N)C(C)C)C(C)(C)C.Cl.Cl | half-life [18]: 1.8 h
6 | – | – | – | – | – | – | 10 | – | – | – | – | – | – | – | Bld | – | – | – | COC(=O)N[C@H](C(=O)N[C@@H](Cc1ccccc1)[C@H](CN(Cc1ccc(-c2ccccn2)cc1)NC(=O)[C@@H](NC(=O)OC)C(C)(C)C)OC(=O)[C@@H](N)C(C)C)C(C)(C)C.Cl.Cl | F [19]: 2.2%
7 | > 500 | > 500 | 108 | > 1100 | 120 | 10 | 310 | 1.7 | 1.446 | 75.3 | 4.5 | 3.4 | 0.933 | > 2 | – | < 1.5 | 11.4 | > 8 | COC(=O)N[C@H](C(=O)NN(Cc1ccc(-c2ccccn2)cc1)C[C@H](OC(=O)[C@@H](NC(=O)OC)C(C)(C)C)[C@H](Cc1ccccc1)NC(=O)OC(OC(=O)[C@@H](N)C(C)C)C(C)C)C(C)(C)C.Cl.Cl (stereo partly specified) | Cmax [20]: 124 nM; Tmax [21]: 1.7 h; AUClast [22]: 0.579 µM·h; concentration [23]: 2 nM; AUC [24]: 1.275 µM·h; AUC [25]: 1.332 µM·h; AUC [26]: 2.093 µM·h
